According to paper PMC7138392 (Industrial Crops and Products, 2019):

Experiment: Cytotoxicity in MDCK cells
Assay type: cell-based, Canine
Settings: dog
Summary of the method: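 MDCK cells (1 × 10^5/well) grown 24 h at 37 °C, 5% CO2, then washed twice with PBS pH 7.20. Exposed to test compound at 100 to 3.12 μM in p-MEM for 72 h at 37 °C, 5% CO2. Fixed, stained with 0.40% crystal violet in methanol, A490 read. Viability expressed relative to untreated cell control; CC50 by regression. Triplicate.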

CCC(CC)O[C@@H]1C=C(C(=O)O)C[C@H](N)[C@H]1NC(C)=O [OC, Oseltamivir carboxylate]
CC50 at 72 h: > 100 µM
